What follows are compounds tested against T1, Falcipain 2 (Plasmodium falciparum, UniProt Q9N6S8) (assay: Inhibition of Plasmodium falciparum falcipain 2 incubated with compound for 10 mins before addition of 25 uM Z-Leu-Arg-AMC substrate by fluorescence spectrophotometry).
T1 sequence (Q9N6S8 whole entry): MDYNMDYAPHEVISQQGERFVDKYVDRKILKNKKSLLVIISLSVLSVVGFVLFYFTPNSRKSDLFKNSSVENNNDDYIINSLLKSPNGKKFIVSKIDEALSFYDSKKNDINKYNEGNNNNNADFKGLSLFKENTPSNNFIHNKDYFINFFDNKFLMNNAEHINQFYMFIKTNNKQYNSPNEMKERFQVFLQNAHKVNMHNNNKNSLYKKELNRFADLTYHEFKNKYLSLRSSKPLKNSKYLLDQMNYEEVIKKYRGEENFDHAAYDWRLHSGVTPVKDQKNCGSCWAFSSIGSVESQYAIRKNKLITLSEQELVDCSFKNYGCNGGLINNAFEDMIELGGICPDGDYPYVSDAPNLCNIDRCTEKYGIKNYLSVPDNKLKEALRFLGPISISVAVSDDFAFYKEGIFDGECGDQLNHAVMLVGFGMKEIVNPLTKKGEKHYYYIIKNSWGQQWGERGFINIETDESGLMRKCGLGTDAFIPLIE
Summary of the method: (§1)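 Run at 25 °C in 100 mM sodium acetate pH 6.0 with 5 mM DTT and 0.75% DMSO. Enzyme was preincubated 10 min with compound diluted from DMSO, then Z-Leu-Arg-AMC was added and fluorescence was read immediately. Eight inhibitor concentrations were made by fivefold serial dilution. IC50 was fitted to percent inhibition versus a no-inhibitor control against log concentration.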

Row | SMILES | IC50 [µM]
1 | CC(C)CCNC(=O)[C@H](CC(C)C)N=CC1C(=O)Nc2ccccc21 (stereo partly drawn) [(Z/E)-(S)-N-isopentyl-4-methyl-2-((2-oxoindolin-3-ylidene)methylamino)pentanamide] | > 50
2 | CCOC(=O)[C@H](Cc1ccccc1)N=CC1C(=O)Nc2ccccc21 (stereo partly drawn) [(Z/E)-(S)-ethyl 2-((2-oxoindolin-3-ylidene)methylamino)-3-phenylpropanoate] | > 50
3 | O=C1Nc2ccccc2C1C=Nc1ccccc1 (stereo not drawn) [3-((phenylamino)methylene)indolin-2-one] | > 50
4 | CCOC(=O)CN=CC1C(=O)Nc2ccccc21 (stereo not drawn) [(Z/E)-ethyl 2-((2-oxoindolin-3-ylidene)methylamino)acetate] | > 50
5 | CC(C)CCNC(=O)CN=CC1C(=O)Nc2ccccc21 (stereo not drawn) [(Z/E)-N-isopentyl-2-((2-oxoindolin-3-ylidene)methylamino)acetamide] | > 50
6 | CC(C)CCNC(=O)[C@H](CC(C)C)N=CC1C(=O)N(C)c2ccccc21 (stereo partly drawn) [(Z/E)-(S)-N-isopentyl-4-methyl-2-((1-methyl-2-oxoindolin-3-ylidene)methylamino)pentanamide] | > 50

Next, values leading:

Row | IC50 [µM] | SMILES
7 | > 50 | O=C1Nc2ccc(Cl)cc2C1C=NCCCNc1ccnc2cc(Cl)ccc12 (stereo not drawn) [(Z/E)-5-chloro-3-((3-(7-chloroquinolin-4-ylamino)propylamino)methylene)indolin-2-one]
8 | > 50 | CN1C(=O)C(C=NCCCNc2ccnc3cc(Cl)ccc23)c2ccccc21 (stereo not drawn) [(Z/E)-3-((3-(7-chloroquinolin-4-ylamino)propylamino)methylene)-1-methylindolin-2-one]
9 | > 50 | O=C1Nc2ccccc2C1C=NCCCNc1ccnc2cc(Cl)ccc12 (stereo not drawn) [(Z/E)-3-((3-(7-chloroquinolin-4-ylamino)propylamino)methylene)indolin-2-one]
10 | > 50 | O=C1Nc2cc(Cl)ccc2C1C=NCCCNc1ccnc2cc(Cl)ccc12 (stereo not drawn) [(Z/E)-6-chloro-3-((3-(7-chloroquinolin-4-ylamino)propylamino)methylene)indolin-2-one]
11 | > 50 | O=C1Nc2c(Cl)cccc2C1C=NCCCNc1ccnc2cc(Cl)ccc12 (stereo not drawn) [(Z/E)-7-chloro-3-((3-(7-chloroquinolin-4-ylamino)propylamino)methylene)indolin-2-one]

Each compound was assayed against Cysteine protease falcipain-3 (Plasmodium falciparum, UniProt Q9NAW4) (assay: Inhibition of Plasmodium falciparum falcipain 3 incubated with compound for 10 mins before addition of 25 uM Z-Leu-Arg-AMC substrate by fluorescence spectrophotometry).
Summary of the method: as §1

Chain of Cysteine protease falcipain-3 (Q9NAW4 1-492): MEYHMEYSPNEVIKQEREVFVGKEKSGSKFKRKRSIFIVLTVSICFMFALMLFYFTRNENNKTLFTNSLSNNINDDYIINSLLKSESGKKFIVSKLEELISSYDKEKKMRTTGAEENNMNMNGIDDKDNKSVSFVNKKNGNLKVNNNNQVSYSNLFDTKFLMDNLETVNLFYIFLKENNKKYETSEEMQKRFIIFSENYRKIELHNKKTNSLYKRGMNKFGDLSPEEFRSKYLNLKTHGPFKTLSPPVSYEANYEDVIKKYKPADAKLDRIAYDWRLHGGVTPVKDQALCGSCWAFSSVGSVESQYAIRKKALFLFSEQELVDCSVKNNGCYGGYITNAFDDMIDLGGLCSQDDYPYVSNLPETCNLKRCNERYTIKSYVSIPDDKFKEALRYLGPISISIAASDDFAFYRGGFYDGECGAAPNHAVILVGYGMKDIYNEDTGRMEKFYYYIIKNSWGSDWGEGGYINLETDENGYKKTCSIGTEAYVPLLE

Row | IC50 [µM] | SMILES
12 | > 50 | CC(C)CCNC(=O)[C@H](CC(C)C)N=CC1C(=O)Nc2ccccc21 (stereo partly drawn) [(Z/E)-(S)-N-isopentyl-4-methyl-2-((2-oxoindolin-3-ylidene)methylamino)pentanamide]
13 | > 50 | CC(C)CCNC(=O)[C@H](CCc1ccccc1)N=CC1C(=O)Nc2ccccc21 (stereo partly drawn) [(Z/E)-(S)-N-isopentyl-2-((2-oxoindolin-3-ylidene)methylamino)-4-phenylbutanamide]
14 | > 50 | CC(C)CCNC(=O)[C@H](Cc1ccccc1)N=CC1C(=O)Nc2ccc(Cl)cc21 (stereo partly drawn) [(Z/E)-(S)-2-((5-chloro-2-oxoindolin-3-ylidene)methylamino)-N-isopentyl-3-phenylpropanamide]
15 | > 50 | CC(C)CCNC(=O)[C@H](CC(C)C)N=CC1C(=O)Nc2ccc(Cl)cc21 (stereo partly drawn) [(Z/E)-(S)-2-((5-chloro-2-oxoindolin-3-ylidene)methylamino)-N-isopentyl-4-methylpentanamide]
16 | > 50 | CC(C)CCNC(=O)CN=CC1C(=O)Nc2ccccc21 (stereo not drawn) [(Z/E)-N-isopentyl-2-((2-oxoindolin-3-ylidene)methylamino)acetamide]
17 | > 50 | CC(C)CCNC(=O)[C@H](CC(C)C)N=CC1C(=O)N(C)c2ccccc21 (stereo partly drawn) [(Z/E)-(S)-N-isopentyl-4-methyl-2-((1-methyl-2-oxoindolin-3-ylidene)methylamino)pentanamide]
18 | > 50 | CC(C)CCNC(=O)[C@H](CCc1ccccc1)N=CC1C(=O)Nc2c(Cl)cccc21 (stereo partly drawn) [(Z/E)-(S)-2-((7-chloro-2-oxoindolin-3-ylidene)methylamino)-N-isopentyl-4-phenylbutanamide]
